In ChEMBL document CHEMBL4842367, “Strategies toward Discovery of Potent and Orally Bioavailable Proteolysis Targeting Chimera Degraders of Androgen Receptor for the Treatment of Prostate Cancer” (J Med Chem, 2021):
Active and inactive are the calls of the source. The calls are words filed in the database; no cut-off is given here.

Tests used:
[1] = target: T1, Protein cereblon/Androgen receptor (Homo sapiens, UniProt P10275+Q96SW2); test: Protac activity at CRBN/AR in human VCaP cells assessed as induction of AR degradation at 0.001 uM measured after 24 hrs by western blot analysis relative to control; format: cell-based
Target sequence in this assay (P10275 whole entry, looked up): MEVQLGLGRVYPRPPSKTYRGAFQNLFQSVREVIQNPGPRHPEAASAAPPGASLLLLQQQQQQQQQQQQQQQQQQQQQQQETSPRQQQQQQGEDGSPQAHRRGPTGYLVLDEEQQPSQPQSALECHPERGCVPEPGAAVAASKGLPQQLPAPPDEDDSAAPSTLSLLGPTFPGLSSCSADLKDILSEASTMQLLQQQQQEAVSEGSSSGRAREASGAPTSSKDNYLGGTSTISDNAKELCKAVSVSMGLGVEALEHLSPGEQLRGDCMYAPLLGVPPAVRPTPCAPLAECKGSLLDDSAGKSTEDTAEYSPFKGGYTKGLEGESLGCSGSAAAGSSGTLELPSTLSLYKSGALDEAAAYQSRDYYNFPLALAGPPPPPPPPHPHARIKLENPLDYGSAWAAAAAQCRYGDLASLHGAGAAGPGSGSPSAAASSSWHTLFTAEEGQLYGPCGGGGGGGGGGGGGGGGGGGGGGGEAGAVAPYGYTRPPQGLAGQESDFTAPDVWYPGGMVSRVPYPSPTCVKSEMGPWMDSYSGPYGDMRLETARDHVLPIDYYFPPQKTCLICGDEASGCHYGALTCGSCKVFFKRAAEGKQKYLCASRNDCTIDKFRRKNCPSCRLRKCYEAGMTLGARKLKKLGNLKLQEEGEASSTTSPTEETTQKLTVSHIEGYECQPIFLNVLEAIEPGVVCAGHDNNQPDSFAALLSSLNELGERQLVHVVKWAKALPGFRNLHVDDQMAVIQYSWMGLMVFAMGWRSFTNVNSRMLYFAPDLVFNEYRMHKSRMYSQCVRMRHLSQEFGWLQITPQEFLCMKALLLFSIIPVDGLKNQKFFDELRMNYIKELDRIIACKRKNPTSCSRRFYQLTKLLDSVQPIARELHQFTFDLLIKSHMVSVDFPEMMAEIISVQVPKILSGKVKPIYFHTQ
Target sequence in this assay (Q96SW2 whole entry, looked up): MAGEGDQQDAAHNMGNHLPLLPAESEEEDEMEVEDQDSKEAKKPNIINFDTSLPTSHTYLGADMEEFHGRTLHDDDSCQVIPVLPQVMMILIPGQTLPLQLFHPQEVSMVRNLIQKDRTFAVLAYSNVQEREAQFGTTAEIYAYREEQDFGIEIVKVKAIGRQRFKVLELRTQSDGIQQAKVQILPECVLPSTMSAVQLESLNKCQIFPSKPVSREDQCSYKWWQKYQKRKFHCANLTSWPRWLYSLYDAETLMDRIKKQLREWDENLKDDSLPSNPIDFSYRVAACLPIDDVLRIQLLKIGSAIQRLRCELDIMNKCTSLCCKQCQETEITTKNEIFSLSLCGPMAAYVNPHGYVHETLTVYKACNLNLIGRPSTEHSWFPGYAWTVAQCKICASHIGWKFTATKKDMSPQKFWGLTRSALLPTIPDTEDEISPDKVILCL

[2] = target: T1, Protein cereblon/Androgen receptor; test: Protac activity at CRBN/AR in human VCaP cells assessed as induction of AR degradation at 0.01 uM measured after 24 hrs by western blot analysis relative to control; format: cell-based
How it was run: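 VCaP cells treated 24 h at 1, 10, 100 and 1000 nM; lysed in RIPA with protease/phosphatase inhibitors, run on 4–12% SDS-PAGE, blotted to PVDF. AR bands background-subtracted and normalized to loading control; degradation relative to DMSO, average of three independent experiments.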
Target sequence in this assay (P10275 whole entry, looked up): as the sequence (P10275 whole entry, looked up) above
Target sequence in this assay (Q96SW2 whole entry, looked up): as the sequence (Q96SW2 whole entry, looked up) above

[3] = target: T1, Protein cereblon/Androgen receptor; test: Protac activity at CRBN/AR in human VCaP cells assessed as induction of AR degradation at 0.1 uM measured after 24 hrs by western blot analysis relative to control; format: cell-based
Target sequence in this assay (P10275 whole entry, looked up): as the sequence (P10275 whole entry, looked up) above
Target sequence in this assay (Q96SW2 whole entry, looked up): as the sequence (Q96SW2 whole entry, looked up) above

[4] = target: T1, Protein cereblon/Androgen receptor; test: Protac activity at CRBN/AR in human VCAP cells assessed as induction of AR degradation at 1 uM by western blot analysis relative to control; format: cell-based; conditions: time 24.0 hrs
Target sequence in this assay (P10275 whole entry, looked up): as the sequence (P10275 whole entry, looked up) above
Target sequence in this assay (Q96SW2 whole entry, looked up): as the sequence (Q96SW2 whole entry, looked up) above

[5] = Plasma concentration in CB17 SCID mouse at 10 mg/kg, po measured after 1 hr by LC-MS/MS analysis; format: ADME, organism-based
How it was run: (§1)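 Single oral gavage at 10 mg/kg in 100% PEG200 to non-tumor-bearing male mice; three mice per time point, blood collected at 1, 3 and 6 h, plasma obtained by centrifugation and measured by LC–MS/MS; reported as mean ± SD.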

[6] = Plasma concentration in CB17 SCID mouse at 10 mg/kg, po measured after 3 hr by LC-MS/MS analysis; format: ADME, organism-based; how it was run: as §1
[7] = Plasma concentration in CB17 SCID mouse at 10 mg/kg, po measured after 6 hr by LC-MS/MS analysis; format: ADME, organism-based; how it was run: as §1
VCaP [8] = test: Antitumor activity against human VCaP cells xenografted in SCID mouse assessed as tumor growth inhibition at 40 mg/kg, po measured on day 21 relative to control; format: functional; conditions: 504 h, read-out: TGI
How it was run: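 Male CB17 SCID mice implanted s.c. with 5 × 10⁶ VCaP cells in Matrigel; at average tumor volume 150 mm³, size-matched and randomized, seven per group. Oral gavage daily for 21 days in 100% PEG200. Tumors measured 2–3 times weekly, volume = length × width²/2; TGI (%) = (Vc − Vt)/(Vc − Vo) × 100 using group medians at start and end.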

VCaP [9] = test: Growth inhibition of human VCaP cells assessed as cell viability measured after 4 days in presence of R1881 by WST-8 assay; format: functional, cell-based; conditions: 96 h
How it was run: (§2)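 LNCaP and VCaP cells exposed to compounds for 4 days in charcoal-stripped medium containing 0.1 nM R1881; viability read by WST-8 assay.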

LNCaP = test: Growth inhibition of human LNCaP cells assessed as cell viability measured after 4 days in presence of R1881 by WST-8 assay; format: functional, cell-based; conditions: 96 h; how it was run: as §2
[10] = target: T1, Protein cereblon/Androgen receptor; test: Protac activity at CRBN/AR in human VCaP cells assessed as induction of AR degradation measured after 24 hrs by western blot analysis
Target sequence in this assay (P10275 whole entry): as the sequence (P10275 whole entry, looked up) above
Target sequence in this assay (Q96SW2 whole entry): as the sequence (Q96SW2 whole entry, looked up) above

[11] = Half life in ICR mouse at 1 mg/kg, iv measured up to 24 hrs by LC-MS/MS analysis; format: ADME, organism-based; conditions: in vivo
How it was run: (§3)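 Male ICR mice received a single tail-vein IV bolus in 5% DMSO/10% solutol/85% saline at 5 mL/kg. Blood was taken at 0.083, 0.25, 0.5, 1, 2, 4, 6, 8 and 24 h, with n = 3 per time point and each mouse sampled once. Plasma supernatant was diluted three times with water and analysed by LC-MS/MS, and terminal T1/2 was derived noncompartmentally.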

[12] = Tmax in ICR mouse at 3 mg/kg, po measured up to 24 hrs by LC-MS/MS analysis; format: ADME, organism-based; conditions: in vivo
How it was run: (§4)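 Male ICR mice, single oral gavage (3 or 5 mg/kg) in 5% DMSO/10% solutol/85% saline, three mice per group. Separate IV tail-vein bolus group (1 or 2 mg/kg) in the same vehicle. Blood sampled at 0.083–24 h, one sample per mouse, plasma diluted threefold and analysed by LC–MS/MS; noncompartmental parameters.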

[13] = Oral bioavailability in ICR mouse at 3 mg/kg measured up to 24 hrs by LC-MS/MS analysis; format: ADME, organism-based; conditions: in vivo; how it was run: as §4
[14] = Tmax in ICR mouse at 5 mg/kg, po measured up to 24 hrs by LC-MS/MS analysis; format: ADME, organism-based; conditions: in vivo; how it was run: as §4
[15] = Half life in ICR mouse at 2 mg/kg, iv measured up to 24 hrs by LC-MS/MS analysis; format: ADME, organism-based; conditions: in vivo; how it was run: as §3
[16] = Oral bioavailability in ICR mouse at 5 mg/kg measured up to 24 hrs by LC-MS/MS analysis; format: ADME, organism-based; conditions: in vivo; how it was run: as §4
Mus musculus [17] = test: Reduction in AR protein level in tumor of human VCaP cells xenografted in SCID mouse at 20 mg/kg, po single dose measured after 24 hrs by Western blot analysis; format: functional, organism-based
How it was run: (§5)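 SCID mice bearing VCaP xenografts given one oral dose of 20 mg/kg; tumors harvested at 6 and 24 h after dosing and AR protein measured by Western blot with GAPDH loading control.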

[18] = Plasma concentration in human VCaP cells xenografted in SCID mouse at 20 mg/kg, po single dose measured after 6 hrs by LC-MS/MS analysis; format: ADME, organism-based
How it was run: (§6)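 Single oral gavage, 20 mg/kg in 100% PEG200, to male SCID mice bearing one VCaP tumor each (about 200 mm³). Plasma and tumor taken at 6 and 24 h, three mice per time point. Tumors frozen, ground in liquid nitrogen, homogenized in water/acetonitrile 4:1, precipitated with cold acetonitrile; analysis by positive-ion MRM LC–MS/MS.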

[19] = Plasma concentration in human VCaP cells xenografted in SCID mouse at 20 mg/kg, po single dose measured after 24 hrs by LC-MS/MS analysis; format: ADME, organism-based; how it was run: as §6
[20] = Drug uptake in human VCaP cells xenografted in SCID mouse tumor tissue at 20 mg/kg, po single dose measured after 6 hrs by LC-MS/MS analysis; format: ADME, organism-based, Neoplasm; conditions: in vivo; how it was run: as §6
[21] = Drug uptake in human VCaP cells xenografted in SCID mouse tumor tissue at 20 mg/kg, po single dose measured after 24 hrs by LC-MS/MS analysis; format: ADME, organism-based, Neoplasm; conditions: in vivo
How it was run: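 Male CB17 SCID mice carried subcutaneous VCaP xenografts, implanted as 5 × 10⁶ cells in Matrigel, grown to about 200 mm³. Mice received a single oral gavage of 20 mg/kg in 100% PEG200. Tumors were collected at 6 and 24 h, three mice per time point, and frozen. They were homogenized in water/acetonitrile 4:1, protein-precipitated with cold acetonitrile, and assayed by LC-MS/MS (positive-ion MRM). Values are mean ± SD.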

Mus musculus [22] = test: Reduction in AR protein level in tumor of human VCaP cells xenografted in SCID mouse at 20 mg/kg, po single dose measured after 6 hrs by Western blot analysis; format: functional, organism-based; how it was run: as §5

Q: Which results are given for `CC1(C)[C@H](NC(=O)c2ccc(N3CCN(CCNc4ccc5c(c4)C(=O)N(C4CCC(=O)NC4=O)C5=O)CC3)cc2)C(C)(C)[C@H]1Oc1ccc(C#N)c(Cl)c1` (some centres not stated)?
A: Activity [1]: 58%; Activity [2]: 83%; Activity [3]: 79%; Activity [4]: 76%; concentration at 1 h [5]: 1240 ng/mL; concentration at 3 h [6]: 919 ng/mL; concentration at 6 h [7]: 604 ng/mL

Q: With `CNC(=O)c1ccc(N2C(=S)N(c3ccc(C#N)c(C(F)(F)F)c3)C(=O)C2(C)C)cc1F` [ENZALUTAMIDE] as the compound, how does the inhibition in vivo at 40 mg/kg (VCaP [8]) read?
A: 39%

Q: With `CC1(C)[C@H](NC(=O)c2ccc(N3CCN(CCCNc4ccc5c(c4)C(=O)N(C4CCC(=O)NC4=O)C5=O)CC3)cc2)C(C)(C)[C@H]1Oc1ccc(C#N)c(Cl)c1` (some centres not stated) as the compound, how does the Activity [1] read?
A: 22%

Q: And the Activity [2]?
A: 37%

Q: And the Activity [3]?
A: 54%

Q: And the Activity [4]?
A: 53%

Q: And the concentration at 1 h [5]?
A: 267 ng/mL

Q: And the concentration at 3 h [6]?
A: 254 ng/mL

Q: What about the concentration at 6 h [7] of the same compound?
A: 96.9 ng/mL

Q: With `CC1(C)[C@H](NC(=O)c2ccc(NCCCCCNc3ccc4c(c3)C(=O)N(C3CCC(=O)NC3=O)C4=O)cc2)C(C)(C)[C@H]1Oc1ccc(C#N)c(Cl)c1` (some centres not stated) as the compound, how does the Activity [1] read?
A: 49%

Q: And the Activity [2]?
A: 84%

Q: What about the Activity [3] of the same compound?
A: 89%

Q: And the Activity [4]?
A: 97%

Q: And the concentration at 1 h [5]?
A: 111 ng/mL

Q: And the concentration at 3 h [6]?
A: 55.9 ng/mL

Q: What about the concentration at 6 h [7] of the same compound?
A: 2.9 ng/mL

Q: Which IC50 (VCaP [9]) does the source give for `CN1C(=O)CCC(N2C(=O)c3ccc(N4CCC(CN5CCN(c6ccc(C(=O)N[C@H]7C(C)(C)[C@H](Oc8ccc(C#N)c(Cl)c8)C7(C)C)cc6)CC5)CC4)cc3C2=O)C1=O` (some centres not stated) here?
A: 783 nM

Q: What about the IC50 (LNCaP) of the same compound?
A: 237 nM

Q: Which results are given for `CN1CCN(c2ccc(C(=O)N[C@H]3C(C)(C)[C@H](Oc4ccc(C#N)c(Cl)c4)C3(C)C)cc2)CC1`?
A: IC50 (VCaP [9]): 49 nM; IC50 (LNCaP): 81 nM

Q: With `CC1(C)[C@H](NC(=O)c2ccc(N3CCC(N4CCN(c5ccc6c(c5)C(=O)N(C5CCC(=O)NC5=O)C6=O)CC4)CC3)cc2)C(C)(C)[C@H]1Oc1ccc(C#N)c(Cl)c1` (some centres not stated) as the compound, how does the EC50 [10] read?
A: 0.1 nM

Q: And the t1/2 [11]?
A: 21 h

Q: And the Tmax [12]?
A: 6 h

Q: What about the F [13] of the same compound?
A: 24%

Q: What does the source list for `CC1(C)[C@H](NC(=O)c2ccc(NCCCCCCNc3ccc4c(c3)C(=O)N(C3CCC(=O)NC3=O)C4=O)cc2)C(C)(C)[C@H]1Oc1ccc(C#N)c(Cl)c1` (some centres not stated)?
A: Activity [1]: 69%; Activity [2]: 85%; Activity [3]: 77%; Activity [4]: 79%; concentration at 1 h [5]: 16.9 ng/mL; concentration at 3 h [6]: 8 ng/mL; concentration at 6 h [7]: 1.6 ng/mL

Q: Which Activity [1] does the source give for `CC1(C)[C@H](NC(=O)c2ccc(N3CCN(C4CC5(C4)CN(c4ccc6c(c4)C(=O)N(C4CCC(=O)NC4=O)C6=O)C5)CC3)cc2)C(C)(C)[C@H]1Oc1ccc(C#N)c(Cl)c1` (some centres not stated) here?
A: 37%

Q: And the Activity [2]?
A: 78%

Q: What about the Activity [3] of the same compound?
A: 93%

Q: What about the Activity [4] of the same compound?
A: 88%

Q: Which EC50 [10] does the source give for `CC1(C)[C@H](NC(=O)c2ccc(N3CCC(CN4CCN(c5ccc6c(c5)C(=O)N(C5CCC(=O)NC5=O)C6=O)CC4)CC3)cc2)C(C)(C)[C@H]1Oc1ccc(C#N)c(Cl)c1` (some centres not stated) here?
A: 0.4 nM

Q: What about the t1/2 [11] of the same compound?
A: 25.5 h

Q: And the Tmax [12]?
A: 4.7 h

Q: And the F [13]?
A: 33%

Q: Which Tmax [14] does the source give for `CC1(C)[C@H](NC(=O)c2ccc(N3CCN(CC4CN(c5ccc6c(c5)C(=O)N(C5CCC(=O)NC5=O)C6=O)C4)CC3)cc2)C(C)(C)[C@H]1Oc1ccc(C#N)c(Cl)c1` (some centres not stated) here?
A: 4 h

Q: What about the EC50 [10] of the same compound?
A: 0.2 nM

Q: And the t1/2 [15]?
A: 17.8 h

Q: And the F [16]?
A: 75%

Q: And the Activity (Mus musculus [17])?
A: Active

Q: What about the concentration at 6 h [18] of the same compound?
A: 1360 ng/mL

Q: What about the concentration at 24 h [19] of the same compound?
A: 1670 ng/mL

Q: What about the Drug uptake [20] of the same compound?
A: 718 ng/g

Q: What about the Drug uptake [21] of the same compound?
A: 1740 ng/g

Q: What does the source list for `CC1(C)[C@H](NC(=O)c2ccc(N3CCN(C4CCN(c5ccc6c(c5)C(=O)N(C5CCC(=O)NC5=O)C6=O)CC4)CC3)cc2)C(C)(C)[C@H]1Oc1ccc(C#N)c(Cl)c1` (some centres not stated)?
A: Tmax [14]: 4 h; EC50 [10]: 0.8 nM; F [16]: 37%; Activity (Mus musculus [17]): Active; Activity (Mus musculus [22]): Active; concentration at 6 h [18]: 803 ng/mL; concentration at 24 h [19]: 776 ng/mL; Drug uptake [20]: 315 ng/kg; Drug uptake [21]: 685 ng/g

Q: Which results are given for `CC1(C)[C@H](NC(=O)c2ccc(N3CCN(CC4CC5(C4)CN(c4ccc6c(c4)C(=O)N(C4CCC(=O)NC4=O)C6=O)C5)CC3)cc2)C(C)(C)[C@H]1Oc1ccc(C#N)c(Cl)c1` (some centres not stated)?
A: Activity [1]: 30%; Activity [2]: 82%; Activity [3]: 97%; Activity [4]: 95%
